From ChEMBL document CHEMBL5360615, “Pharmacological and Physicochemical Properties Optimization for Dual-Target Dopamine D3 (D3R) and μ-Opioid (MOR) Receptor Ligands as Potentially Safer Analgesics” (J Med Chem, 2023)
Calls of active or inactive are those of the source. The calls are words filed in the database; no cut-off is given here.

Columns and labels:
Mu-type opioid receptor [1] = target: Mu-type opioid receptor (Homo sapiens, UniProt P35372); experiment: Displacement of [3H]-DAMGO from human MOR receptor expressed in HEK293T cell membrane assessed as inhibition constant incubated for 60 mins by MicroBeta scintillation counting method; type: cell membranes
Procedure, shortened: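 HEK293 cells stably expressing human MOR, grown in DMEM with 10% FBS and hygromycin B; membranes prepared from confluent cells. Binding buffer 50 mM Tris, 5 mM MgCl2, pH 7.4. Nonspecific binding with 10 μM naloxone. 60 min at RT, then GF/C filtration.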

D(3) dopamine receptor [2] = target: T1, D(3) dopamine receptor (Homo sapiens, UniProt P35462); experiment: Displacement of [3H]N-methylspiperone from human D3R receptor expressed in HEK293T cell membrane assessed as inhibition constant incubated for 60 mins by MicroBeta scintillation counting method; type: cell membranes
D(2) dopamine receptor = D(2) dopamine receptor (Homo sapiens, UniProt P14416); experiment: Displacement of [3H]N-methylspiperone from human D2L receptor expressed in HEK293T cell membrane assessed as inhibition constant incubated for 60 mins by MicroBeta scintillation counting method; type: cell membranes
Mu-type opioid receptor [3] = target: T2, Mu-type opioid receptor (Mus musculus, UniProt P42866); experiment: Partial agonist activity at SNAP-tagged mouse MOR transfected in HEK293T cells coexpressing wild type Galpha-i2, venus-tagged Gbeta-1 (156 to 239 residues), venus-tagged Ggamma2 (1 to 155 residues) and Rluc8 fused masGRK3ct assessed as Galpha-i2 activation using coelenterazine as substrate incubated for 40 mins by BRET based GPA assay; type: functional, cell-based
Procedure, shortened: (§1)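 HEK293T cells transiently transfected with BRET sensors (DNA:PEI 1:6), plated into poly-D-lysine plates and assayed 48 h post-transfection. Cells washed and held in D-PBS 30 min at 37 °C. Coelenterazine h 5 μM final; ligands 10 μM to 0.01 nM. At least three independent experiments in duplicate.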

Mu-type opioid receptor [4] = target: T2, Mu-type opioid receptor; experiment: (§2) Partial agonist activity at Rluc8 fused mouse MOR transfected in HEK293T cells assessed as Nb33 recruitment using coelenterazine as substrate incubated for 40 mins by BRET assay; type: functional, cell-based; procedure, shortened: as §1
[5] = target: Mu-type opioid receptor (Mus musculus) (UniProt P42866); experiment: Partial agonist activity at Rluc8 fused mouse MOR transfected in HEK293T cells coexpressing wild type GRK2 assessed as arrestin-3 recruitment using coelenterazine as substrate incubated for 40 mins by BRET assay; type: functional, cell-based; procedure, shortened: as §1
D(3) dopamine receptor [6] = target: T1, D(3) dopamine receptor; experiment: Antagonist activity at SNAP-tagged human D3R receptor transfected in HEK293T cells coexpressing wild type Galpha-oA, venus-tagged Gbeta-1 (156 to 239 residues), venus-tagged Ggamma2 (1 to 155 residues) and Rluc8 fused masGRK3ct assessed as Galpha-oA activation using coelenterazine as substrate incubated for 40 mins in presence of quinpirole by BRET based GPA assay; type: functional, cell-based
[7] = target: Mu-type opioid receptor (Mus musculus) (UniProt P42866); experiment: Partial agonist activity at Rluc8 fused mouse MOR transfected in HEK293T cells coexpressing wild type GRK2 assessed as arrestin-3 recruitment at 10 uM using coelenterazine as substrate incubated for 40 mins by BRET assay relative to control; type: functional, cell-based
Procedure, shortened: (§3)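 HEK293T cells transiently transfected with BRET sensors (DNA:PEI 1:6), plated into poly-D-lysine plates and assayed 48 h post-transfection. Cells washed and held in D-PBS 30 min at 37 °C. Coelenterazine h 5 μM final; ligands 10 μM to 0.01 nM. […] At least three independent experiments in duplicate.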

[8] = target: Mu-type opioid receptor (Mus musculus) (UniProt P42866); experiment: Partial agonist activity at Rluc8 fused mouse MOR transfected in HEK293T cells assessed as Nb33 recruitment at 10 uM using coelenterazine as substrate incubated for 40 mins by BRET assay relative to control; type: functional, cell-based; procedure, shortened: as §1
[9] = target: Mu-type opioid receptor (Mus musculus) (UniProt P42866); experiment: Partial agonist activity at SNAP-tagged mouse MOR transfected in HEK293T cells coexpressing wild type Galpha-i2, venus-tagged Gbeta-1 (156 to 239 residues), venus-tagged Ggamma2 (1 to 155 residues) and Rluc8 fused masGRK3ct assessed as Galpha-i2 activation at 10 uM using coelenterazine as substrate incubated for 40 mins by BRET based GPA assay relative to control; type: functional, cell-based; procedure, shortened: as §1
[10] = target: Mu-type opioid receptor (Mus musculus) (UniProt P42866); experiment: Agonist activity at Rluc8 fused mouse MOR transfected in HEK293T cells assessed as Nb33 recruitment at 10 uM using coelenterazine as substrate incubated for 40 mins by BRET assay relative to control; type: functional, cell-based; conditions: filed as agonist; procedure, shortened: as §3
[11] = target: Mu-type opioid receptor (Mus musculus) (UniProt P42866); experiment: Agonist activity at Rluc8 fused mouse MOR transfected in HEK293T cells coexpressing wild type GRK2 assessed as arrestin-3 recruitment at 10 uM using coelenterazine as substrate incubated for 40 mins by BRET assay relative to control; type: functional, cell-based; conditions: filed as agonist; procedure, shortened: as §3
[12] = target: Mu-type opioid receptor (Mus musculus) (UniProt P42866); experiment: as §2; type: functional, cell-based; procedure, shortened: as §1
D(3) dopamine receptor [13] = target: T1, D(3) dopamine receptor; experiment: Partial agonist activity at SNAP-tagged human D3R receptor transfected in HEK293T cells coexpressing wild type Galpha-oA, venus-tagged Gbeta-1 (156 to 239 residues), venus-tagged Ggamma2 (1 to 155 residues) and Rluc8 fused masGRK3ct assessed as Galpha-oA activation using coelenterazine as substrate incubated for 40 mins by BRET based GPA assay; type: functional, cell-based
Mu-type opioid receptor [14] = target: T2, Mu-type opioid receptor; experiment: Agonist activity at SNAP-tagged mouse MOR transfected in HEK293T cells coexpressing wild type Galpha-i2, venus-tagged Gbeta-1 (156 to 239 residues), venus-tagged Ggamma2 (1 to 155 residues) and Rluc8 fused masGRK3ct assessed as Galpha-i2 activation using coelenterazine as substrate incubated for 40 mins by BRET based GPA assay; type: functional, cell-based; conditions: read-out: EC50; procedure, shortened: as §1
Mu-type opioid receptor [15] = target: T2, Mu-type opioid receptor; experiment: Agonist activity at Rluc8 fused mouse MOR transfected in HEK293T cells assessed as Nb33 recruitment using coelenterazine as substrate incubated for 40 mins by BRET assay; type: functional, cell-based; procedure, shortened: as §1
Mu-type opioid receptor [16] = target: T2, Mu-type opioid receptor; experiment: Agonist activity at Rluc8 fused mouse MOR transfected in HEK293T cells coexpressing wild type GRK2 assessed as arrestin-3 recruitment using coelenterazine as substrate incubated for 40 mins by BRET assay; type: functional, cell-based; procedure, shortened: as §1

T1 sequence (P35462 whole entry): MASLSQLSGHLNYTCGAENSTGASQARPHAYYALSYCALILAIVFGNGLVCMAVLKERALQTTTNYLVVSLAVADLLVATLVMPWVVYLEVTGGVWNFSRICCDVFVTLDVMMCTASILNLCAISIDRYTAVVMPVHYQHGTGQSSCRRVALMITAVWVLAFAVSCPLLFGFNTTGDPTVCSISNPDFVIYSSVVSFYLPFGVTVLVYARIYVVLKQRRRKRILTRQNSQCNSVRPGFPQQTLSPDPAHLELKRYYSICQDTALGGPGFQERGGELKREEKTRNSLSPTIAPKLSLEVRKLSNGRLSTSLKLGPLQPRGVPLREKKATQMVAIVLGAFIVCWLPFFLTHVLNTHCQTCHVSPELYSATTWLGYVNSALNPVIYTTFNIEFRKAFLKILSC
D(2) dopamine receptor, sequence (P14416 whole entry, the tested form may be a part): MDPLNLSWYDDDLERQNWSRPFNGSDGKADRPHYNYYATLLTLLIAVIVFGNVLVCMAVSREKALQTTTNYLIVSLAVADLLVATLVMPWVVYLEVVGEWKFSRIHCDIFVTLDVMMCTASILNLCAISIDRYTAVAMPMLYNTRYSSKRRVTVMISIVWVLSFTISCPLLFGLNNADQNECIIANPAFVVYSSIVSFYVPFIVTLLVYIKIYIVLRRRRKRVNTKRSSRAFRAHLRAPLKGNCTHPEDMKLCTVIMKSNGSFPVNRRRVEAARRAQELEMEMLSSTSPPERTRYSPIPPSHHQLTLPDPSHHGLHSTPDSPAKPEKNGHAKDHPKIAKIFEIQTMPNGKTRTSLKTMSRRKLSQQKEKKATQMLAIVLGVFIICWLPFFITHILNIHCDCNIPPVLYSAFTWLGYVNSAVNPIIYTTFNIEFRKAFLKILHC
Mu-type opioid receptor (Homo sapiens, UniProt P35372), sequence (P35372 whole entry): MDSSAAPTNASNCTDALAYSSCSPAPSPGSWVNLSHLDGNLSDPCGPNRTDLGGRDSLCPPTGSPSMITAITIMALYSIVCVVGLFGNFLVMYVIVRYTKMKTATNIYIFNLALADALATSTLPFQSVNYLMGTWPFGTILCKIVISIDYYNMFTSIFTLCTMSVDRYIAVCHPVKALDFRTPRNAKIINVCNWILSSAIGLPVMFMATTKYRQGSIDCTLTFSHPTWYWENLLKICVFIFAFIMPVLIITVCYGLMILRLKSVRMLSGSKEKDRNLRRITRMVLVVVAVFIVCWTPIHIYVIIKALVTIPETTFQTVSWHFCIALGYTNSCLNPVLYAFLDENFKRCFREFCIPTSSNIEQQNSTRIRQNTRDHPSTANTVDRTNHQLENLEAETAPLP
Mu-type opioid receptor (Mus musculus), sequence (P42866 whole entry, the tested form may be a part): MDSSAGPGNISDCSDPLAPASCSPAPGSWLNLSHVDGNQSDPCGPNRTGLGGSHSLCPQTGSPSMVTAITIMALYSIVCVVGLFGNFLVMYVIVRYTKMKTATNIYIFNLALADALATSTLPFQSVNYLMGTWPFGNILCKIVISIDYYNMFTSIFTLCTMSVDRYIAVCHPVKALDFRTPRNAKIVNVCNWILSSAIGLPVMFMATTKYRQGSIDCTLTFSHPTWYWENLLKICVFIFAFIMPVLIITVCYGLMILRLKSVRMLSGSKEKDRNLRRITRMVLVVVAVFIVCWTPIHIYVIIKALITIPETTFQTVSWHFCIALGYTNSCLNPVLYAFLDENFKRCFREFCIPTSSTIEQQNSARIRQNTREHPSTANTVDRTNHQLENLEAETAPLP
T2 sequence (P42866 whole entry, the tested form may be a part): as above

Row | SMILES | Ki (Mu-type opioid receptor [1]) [nM] | Ki (D(3) dopamine receptor [2]) [nM] | Ki (D(2) dopamine receptor) [nM] | other results
1 | CN(C)C(=O)C(CCN1CCN(c2cccc(C(F)(F)F)n2)CC1)(c1ccccc1)c1ccccc1 | 1.23 |  |  | 
2 | CN(C)C(=O)C(CCN[C@@H]1C[C@H]1c1ccc(F)cc1)(c1ccccc1)c1ccccc1 (relative stereo) | 47 |  |  | 
3 | CC1CCC(CN2CCN(c3cccc(Cl)c3Cl)CC2)CN1CCC(C(=O)N(C)C)(c1ccccc1)c1ccccc1 (stereo not drawn) | 867 | 309 | 146 | 
4 | CCC1(CC)CC(OCCCN2CCN(c3cccc(Cl)c3Cl)CC2)(c2ccccn2)CCO1 (stereo not drawn) | 2270 | 21.7 | 122 | 
5 | CN(C)C(=O)C(CCN1C[C@H](O)C[C@H]1C(=O)NCCCCN1CCN(c2cccc(Cl)c2Cl)CC1)(c1ccccc1)c1ccccc1 | 564 |  |  | EC50 (Mu-type opioid receptor [3]): 1810 nM
6 | CCC1(CC)CC(OCCCNCc2cccc(Cl)c2Cl)(c2ccccn2)CCO1 (stereo not drawn) | 540 | 1180 | 13400 | 
7 | CN(C)C(=O)C(CCN1C[C@H](O)C[C@H]1CN1CCN(c2cccc(Cl)c2Cl)CC1)(c1ccccc1)c1ccccc1 | 529 | 247 | 1180 | EC50 (Mu-type opioid receptor [4]): 3330 nM; Activity [5]: inactive; EC50 (Mu-type opioid receptor [3]): 3450 nM; Activity (D(3) dopamine receptor [6]): inactive; Activity [7]: inactive; Emax [8]: 12.7%; Emax ([9]; filed as partial agonist): 73.6%
8 | FC(F)(F)c1cccc(N2CCN(CCC3(c4ccccn4)CCOCC3)CC2)n1 | 1670 |  |  | 
9 | Fc1cncc(CNCC[C@@]2(c3ccccn3)CCOC3(CCCC3)C2)c1 | 54.7 | 85100 | > 100000 | 
10 | CN(C)C(=O)C(CCN1C[C@H](O)C[C@H]1CN1CCN(c2cccc(C(F)(F)F)n2)CC1)(c1ccccc1)c1ccccc1 | 782 | 2700 | 4660 | 
11 | FC(F)(F)c1cccc(N2CCN(CCCOC3(c4ccccn4)CCOCC3)CC2)n1 | 2070 |  |  | 
12 | C[C@@H](NC(=O)[C@@H](N)Cc1ccc(O)cc1)C(=O)NCC(=O)N(C)[C@@H](Cc1ccccc1)C(=O)NCCO |  |  |  | Emax [10]: 98.5%; Emax [11]: 98.7%
13 | CN(C)C(=O)C(CCN[C@@H]1C[C@H]1c1ccc(Cl)cc1)(c1ccccc1)c1ccccc1 (relative stereo) | 12.3 |  |  | 
14 | CN(C)C(=O)C(CCN(CCO)[C@@H]1C[C@H]1c1ccc(Cl)cc1)(c1ccccc1)c1ccccc1 (relative stereo) | 26.9 |  | 7330 | 
15 | CCc1cc(Cl)c(OC)c(N2CCN(C[C@@H]3C[C@@H](O)CN3CCC(C(=O)N(C)C)(c3ccccc3)c3ccccc3)CC2)c1 | 377 | 111 | 870 | Activity [12]: inactive; Activity [5]: inactive; EC50 (Mu-type opioid receptor [3]): 3310 nM; EC50 (D(3) dopamine receptor [13]): 25.4 nM; IC50 (D(3) dopamine receptor [6]): 2950 nM; EC50 (D(3) dopamine receptor [6]; hek293t): 2960 nM; Activity [7]: inactive; Emax [8]: inactive; Emax ([9]; filed as partial agonist): 86.1%
16 | CN(C)C(=O)C(CCN1C[C@H](F)C[C@H]1C(=O)NCCCCN1CCN(c2cccc(Cl)c2Cl)CC1)(c1ccccc1)c1ccccc1 | 787 |  |  | 
17 | CN(C)C(=O)C(CCN1C[C@H](O)C[C@H]1C(=O)NCCCCN1CCN(c2cccc(C(F)(F)F)n2)CC1)(c1ccccc1)c1ccccc1 | 791 |  |  | EC50 (Mu-type opioid receptor [3]): 470 nM

Row | SMILES | Ki (Mu-type opioid receptor [1]) [nM] | Ki (D(3) dopamine receptor [2]) [nM] | Ki (D(2) dopamine receptor) [nM] | other results
18 | Clc1cccc(N2CCN(CCC3(c4ccccn4)CCOCC3)CC2)c1Cl | 691 |  |  | EC50 (Mu-type opioid receptor [14]): 848 nM; EC50 (Mu-type opioid receptor [15]): 1590 nM; EC50 (Mu-type opioid receptor [16]): 6480 nM
19 | FC(F)(F)c1cccc(N2CCN(CCC3(c4ccccn4)CCOC4(CCCC4)C3)CC2)n1 (stereo not drawn) | 166 | 734 | 5430 | 
20 | CCC1(CC)CC(OCCCN2CCN(c3cccc(C(F)(F)F)n3)CC2)(c2ccccn2)CCO1 (stereo not drawn) | 745 |  | 1240 | 
21 | CCCN(CCC(C(=O)N(C)C)(c1ccccc1)c1ccccc1)[C@@H]1C[C@H]1c1ccc(Cl)cc1 (relative stereo) | 31.2 |  |  | 
22 | COc1ccc([C@@H]2C[C@H]2NCCC(C(=O)N(C)C)(c2ccccc2)c2ccccc2)cc1 (relative stereo) | 81.8 |  |  | 
23 | CN(C)C(=O)C(CCN1CCN(c2nsc3ccccc23)CC1)(c1ccccc1)c1ccccc1 | 0.364 |  | 465 | 
24 | CCC1(CC)CC(OCCCNCc2cccc(C(F)(F)F)n2)(c2ccccn2)CCO1 (stereo not drawn) | 2520 | 2700 |  | 
25 | CCc1cc(Cl)c(OC)c(N2CCN(CCCCc3cn(CCC(C(=O)N(C)C)(c4ccccc4)c4ccccc4)nn3)CC2)c1 | 2120 |  |  | 
26 | FC(F)(F)c1cccc(N2CCN(CCCOC3(c4ccccn4)CCOC4(CCCC4)C3)CC2)n1 (stereo not drawn) | 1640 | 286 | 1310 | 
27 | Clc1cccc(N2CCN(CCCOC3(c4ccccn4)CCOCC3)CC2)c1Cl | 1750 |  |  | 
28 | CN(C)C(=O)C(CCN1C[C@H](F)C[C@H]1C(=O)NCCCCN1CCN(c2cccc(C(F)(F)F)n2)CC1)(c1ccccc1)c1ccccc1 | 192 |  |  | EC50 (Mu-type opioid receptor [4]): 5750 nM; EC50 (Mu-type opioid receptor [3]): 1160 nM
29 | COc1ccsc1CNCC[C@@]1(c2ccccn2)CCOC2(CCCC2)C1 [OLICERIDINE] |  | 6860 | 83200 | Emax [7]: 49.1%; Emax [8]: 31.4%; Emax [9]: 93.2%
30 | Clc1cccc(N2CCN(CCCCNCCC3(c4ccccn4)CCOCC3)CC2)c1Cl | 1460 |  |  | 
31 | CCc1cc(Cl)c(OC)c(N2CCN(Cc3cn(CCC(C(=O)N(C)C)(c4ccccc4)c4ccccc4)nn3)CC2)c1 | 2380 |  |  | 
32 | Clc1ccc([C@@H]2C[C@H]2NCCC2(c3ccccn3)CCOCC2)cc1 (relative stereo) | 1580 |  |  | 
33 | COc1ccccc1[C@@H]1C[C@H]1NCCC(C(=O)N(C)C)(c1ccccc1)c1ccccc1 (relative stereo) | 55.2 |  |  | 
